Results as given in ChEMBL document CHEMBL1157791, “Discovery of GSK1070916, a potent and selective inhibitor of Aurora B/C kinase” (J Med Chem, 2010).
Values belong to the compound of their own block, whether it stands above or below them. Active and inactive are the calls of the source. No cut-off for these calls is given here.

Experiments:
Aurora kinase C [1] = target: T1, Aurora kinase C (Homo sapiens, UniProt Q9UQB9); experiment: Competitive inhibition of human Aurora C ATP binding site
T1 sequence (Q9UQB9 whole entry): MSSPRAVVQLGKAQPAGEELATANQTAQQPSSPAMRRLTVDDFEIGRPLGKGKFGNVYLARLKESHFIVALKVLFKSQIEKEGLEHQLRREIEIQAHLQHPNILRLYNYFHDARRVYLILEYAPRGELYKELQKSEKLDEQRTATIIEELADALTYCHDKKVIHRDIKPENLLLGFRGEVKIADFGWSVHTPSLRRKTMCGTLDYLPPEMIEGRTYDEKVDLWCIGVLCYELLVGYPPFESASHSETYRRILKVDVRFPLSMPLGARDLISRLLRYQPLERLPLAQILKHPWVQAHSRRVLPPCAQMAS

Mus musculus [2] = experiment: Dose normalized AUC (0 to infinity) in mouse at 2 mg/kg, iv administered as single dose; type: ADME, organism-based; set-up: time infinity, dose 2 mg/kg, route intravenous; details: in vivo
Method in brief: (§1)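 Conscious mice received a single intravenous dose. Blood clearance, dose-normalized AUC(0-∞) and steady-state volume of distribution were derived from the profile.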

HL-60 [3] = experiment: Antitumor activity against human HL60 cells xenografted in nude mouse assessed as complete suppression of tumor regrowth at 100 mg/kg, ip QD for 5 days and for 2 cycles measured on day 51 post last dose; type: functional, organism-based; set-up: dose 100 mg/kg
Method in brief: (§2)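 Subcutaneous HL-60 xenografts in nude mice. Dosing was intraperitoneal, once daily for five days, repeated for two cycles (qdx5 ×2), at 75 or 100 mg kg-1. Untreated mice served as controls. Tumors were followed for regression and for regrowth up to 51 days after the last dose.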

HL-60 [4] = experiment: Antitumor activity against human HL60 cells xenografted in nude mouse assessed as complete tumor regression at 100 mg/kg, ip QD for 5 days and for 2 cycles; type: functional, organism-based; set-up: dose 100 mg/kg; method in brief: as §2
Mus musculus [5] = experiment: Inhibition of histone H3 phosphorylation in ip dosed mouse xenografted with human COLO205 cells after 30 hrs; type: functional, organism-based; details: COLO 205
Method in brief: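 Mice bearing advanced Colo205 tumors were treated intraperitoneally at several doses. Tumor phospho-histone H3 (Ser10) was measured by ELISA 30 h post dose and expressed as percent inhibition relative to control.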

Cytochrome P450 2C9 [6] = target: T2, Cytochrome P450 2C9 (Homo sapiens, UniProt P11712); experiment: Inhibition of CYP2C9 in human liver microsomes using diclofenac as substrate; type: ADME, Microsome
T2 sequence (P11712 whole entry): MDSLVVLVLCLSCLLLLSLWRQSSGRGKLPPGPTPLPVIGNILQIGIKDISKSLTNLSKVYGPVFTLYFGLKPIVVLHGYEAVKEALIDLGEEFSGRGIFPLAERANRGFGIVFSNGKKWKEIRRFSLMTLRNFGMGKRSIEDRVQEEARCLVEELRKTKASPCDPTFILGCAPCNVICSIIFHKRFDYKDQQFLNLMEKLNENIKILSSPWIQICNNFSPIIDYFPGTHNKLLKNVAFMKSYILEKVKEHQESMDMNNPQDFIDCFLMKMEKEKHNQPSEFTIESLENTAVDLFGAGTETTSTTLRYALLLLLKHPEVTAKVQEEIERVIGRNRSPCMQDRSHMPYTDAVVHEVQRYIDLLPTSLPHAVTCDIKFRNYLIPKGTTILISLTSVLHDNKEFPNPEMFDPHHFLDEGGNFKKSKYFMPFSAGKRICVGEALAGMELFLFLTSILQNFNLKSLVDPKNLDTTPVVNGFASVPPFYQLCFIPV
Method in brief: (§3)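 Human liver microsome incubations with a selective probe substrate for each CYP isozyme. Product formation was read by LC/MS/MS. Activity with compound was normalized to activity without compound and expressed as percent of control activity.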

[7] = Solubility at pH 4; type: physicochemical; details: buffer
Aurora kinase C [8] = target: T1, Aurora kinase C; experiment: Competitive inhibition of Aurora C ATP binding site
Cytochrome P450 1A2 = target: T3, Cytochrome P450 1A2 (Homo sapiens, UniProt P05177); experiment: Inhibition of CYP1A2 in human liver microsomes using phenacetin as substrate; type: ADME, Microsome; method in brief: as §3
T3 sequence (P05177 whole entry): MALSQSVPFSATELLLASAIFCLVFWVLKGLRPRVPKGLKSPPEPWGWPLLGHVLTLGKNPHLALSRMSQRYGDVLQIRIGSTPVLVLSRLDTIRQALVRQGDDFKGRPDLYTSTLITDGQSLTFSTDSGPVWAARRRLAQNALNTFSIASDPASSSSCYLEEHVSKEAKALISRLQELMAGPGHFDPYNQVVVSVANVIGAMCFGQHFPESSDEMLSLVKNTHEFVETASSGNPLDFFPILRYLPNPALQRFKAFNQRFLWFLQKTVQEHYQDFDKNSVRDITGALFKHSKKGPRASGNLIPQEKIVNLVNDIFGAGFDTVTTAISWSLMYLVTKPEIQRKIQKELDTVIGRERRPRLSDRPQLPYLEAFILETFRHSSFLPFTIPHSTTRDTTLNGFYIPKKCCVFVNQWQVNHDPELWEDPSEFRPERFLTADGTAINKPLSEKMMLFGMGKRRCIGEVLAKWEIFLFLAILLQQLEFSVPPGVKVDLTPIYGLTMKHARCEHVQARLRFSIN

HL-60 [9] = experiment: Antitumor activity against human HL60 cells xenografted in nude mouse assessed as complete tumor regression at 75 mg/kg, ip QD for 5 days and for 2 cycles; type: functional, organism-based; set-up: dose 75 mg/kg; method in brief: as §2
[10] = Volume of distribution at steady state in mouse at 2 mg/kg, iv administered as single dose; type: ADME, organism-based; set-up: dose 2 mg/kg, route intravenous; details: in vivo, read-out: Vdss; method in brief: as §1
[11] = Mean residence time in mouse at 2 mg/kg, iv administered as single dose; type: ADME, organism-based; set-up: dose 2 mg/kg, route intravenous; details: in vivo
Cytochrome P450 2D6 [12] = target: T4, Cytochrome P450 2D6 (Homo sapiens, UniProt P10635); experiment: Inhibition of CYP2D6 in human liver microsomes using bufuralol as substrate; type: ADME, Microsome
T4 sequence (P10635 whole entry): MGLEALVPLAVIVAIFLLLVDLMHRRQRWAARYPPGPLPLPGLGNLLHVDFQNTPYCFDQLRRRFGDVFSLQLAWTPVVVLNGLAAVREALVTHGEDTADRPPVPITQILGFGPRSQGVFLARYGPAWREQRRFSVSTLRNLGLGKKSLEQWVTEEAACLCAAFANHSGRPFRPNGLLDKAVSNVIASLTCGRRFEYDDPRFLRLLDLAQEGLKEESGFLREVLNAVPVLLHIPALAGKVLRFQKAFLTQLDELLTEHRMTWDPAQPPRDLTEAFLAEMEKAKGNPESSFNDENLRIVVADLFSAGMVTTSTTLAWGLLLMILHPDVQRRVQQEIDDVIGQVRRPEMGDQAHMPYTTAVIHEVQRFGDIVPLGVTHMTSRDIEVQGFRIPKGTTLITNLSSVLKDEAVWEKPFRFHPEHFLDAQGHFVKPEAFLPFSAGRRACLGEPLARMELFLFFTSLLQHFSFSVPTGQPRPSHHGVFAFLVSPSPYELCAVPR
Method in brief: (§4)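 Human liver microsomes were incubated with a selective probe substrate for each CYP isozyme across a compound concentration series. Product formation was monitored by LC/MS/MS. Activity was normalized to the no-compound control, expressed as percent of control activity, and used to generate an IC50.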

[13] = Blood clearance in mouse at 2 mg/kg, iv administered as single dose; type: ADME, organism-based; set-up: dose 2 mg/kg, route intravenous; details: whole blood; method in brief: as §1
Cytochrome P450 2C19 = Cytochrome P450 2C19 (Homo sapiens, UniProt P33261); experiment: Inhibition of CYP2C19 in human liver microsomes using S-mephenytoin as substrate; type: ADME, Microsome; method in brief: as §4
Chain of Cytochrome P450 2C19 (P33261 whole entry): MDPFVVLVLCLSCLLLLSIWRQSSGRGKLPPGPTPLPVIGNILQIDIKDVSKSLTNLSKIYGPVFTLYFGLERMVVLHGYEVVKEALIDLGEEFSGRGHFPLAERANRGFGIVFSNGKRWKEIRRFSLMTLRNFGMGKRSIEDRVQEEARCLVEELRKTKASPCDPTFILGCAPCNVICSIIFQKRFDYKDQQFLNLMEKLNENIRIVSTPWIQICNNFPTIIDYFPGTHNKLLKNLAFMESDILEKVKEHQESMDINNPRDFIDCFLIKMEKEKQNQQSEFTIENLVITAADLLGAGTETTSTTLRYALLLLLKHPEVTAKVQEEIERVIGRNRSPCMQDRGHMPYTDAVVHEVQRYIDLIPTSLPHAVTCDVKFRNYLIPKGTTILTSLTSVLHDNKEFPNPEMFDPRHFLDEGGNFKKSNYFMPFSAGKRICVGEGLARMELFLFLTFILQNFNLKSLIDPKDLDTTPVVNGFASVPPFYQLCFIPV

[14] = target: T5, Aurora kinase C (Homo sapiens) (UniProt Q9UQB9); experiment: Inhibition of human Aurora C assessed as dissociation half life by rapid dilution method
T5 sequence (whole entry): T1 sequence (Q9UQB9 whole entry)

Aurora kinase B [15] = target: T6, Aurora kinase B (Homo sapiens, UniProt Q96GD4); experiment: Inhibition of human Aurora B by in vitro inhibition assay
T6 sequence (Q96GD4 whole entry): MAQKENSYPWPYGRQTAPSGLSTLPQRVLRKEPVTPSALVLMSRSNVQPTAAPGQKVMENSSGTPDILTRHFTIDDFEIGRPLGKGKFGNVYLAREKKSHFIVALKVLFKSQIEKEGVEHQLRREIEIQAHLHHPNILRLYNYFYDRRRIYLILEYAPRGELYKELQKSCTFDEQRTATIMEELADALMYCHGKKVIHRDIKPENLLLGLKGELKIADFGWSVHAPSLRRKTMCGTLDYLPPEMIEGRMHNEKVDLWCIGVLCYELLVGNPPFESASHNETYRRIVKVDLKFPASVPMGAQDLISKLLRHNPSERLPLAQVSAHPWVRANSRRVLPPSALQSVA

Cytochrome P450 3A4 = Cytochrome P450 3A4 (Homo sapiens, UniProt P08684); experiment: Inhibition of CYP3A4 in human liver microsomes using midazolam as substrate; type: ADME, Microsome; method in brief: as §4
Chain of Cytochrome P450 3A4 (P08684 whole entry): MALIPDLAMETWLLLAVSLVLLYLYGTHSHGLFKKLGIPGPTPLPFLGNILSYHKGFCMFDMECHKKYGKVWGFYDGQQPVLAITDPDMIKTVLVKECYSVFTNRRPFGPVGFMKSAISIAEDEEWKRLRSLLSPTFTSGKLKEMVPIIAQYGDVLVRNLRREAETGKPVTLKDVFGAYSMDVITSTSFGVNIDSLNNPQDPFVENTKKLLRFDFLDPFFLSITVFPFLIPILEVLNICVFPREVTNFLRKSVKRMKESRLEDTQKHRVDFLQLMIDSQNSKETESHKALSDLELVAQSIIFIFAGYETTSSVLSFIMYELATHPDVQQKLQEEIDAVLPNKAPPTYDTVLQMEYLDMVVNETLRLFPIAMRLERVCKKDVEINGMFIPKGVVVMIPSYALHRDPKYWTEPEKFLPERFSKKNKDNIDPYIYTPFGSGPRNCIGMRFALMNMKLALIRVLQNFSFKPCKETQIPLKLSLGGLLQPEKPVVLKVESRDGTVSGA

Aurora kinase A = target: T7, Aurora kinase A (Homo sapiens, UniProt O14965); experiment: Inhibition of human Aurora A
T7 sequence (O14965 whole entry): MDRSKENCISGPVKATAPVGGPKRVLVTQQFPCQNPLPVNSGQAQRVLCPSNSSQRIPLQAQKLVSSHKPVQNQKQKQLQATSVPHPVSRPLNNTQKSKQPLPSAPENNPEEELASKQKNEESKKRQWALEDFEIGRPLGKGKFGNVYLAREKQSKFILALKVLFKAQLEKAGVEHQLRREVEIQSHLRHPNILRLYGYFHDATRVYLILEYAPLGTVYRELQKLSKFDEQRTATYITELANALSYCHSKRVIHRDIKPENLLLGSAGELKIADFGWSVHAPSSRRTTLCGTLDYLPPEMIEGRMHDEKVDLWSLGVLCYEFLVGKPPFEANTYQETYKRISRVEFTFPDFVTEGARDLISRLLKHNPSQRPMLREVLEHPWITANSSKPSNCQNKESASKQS

A549 [16] = experiment: Antiproliferative activity against human A549 cells after 6 to 7 days by celltiter-glo luminescence assay in absence of 70% human serum albumin; type: functional, cell-based
Homo sapiens = species on record: Homo sapiens; experiment: Selectivity ratio of IC50 for human Aurora A to IC50 for human Aurora B
[17] = Volume of distribution at steady state in iv dosed rat; type: ADME, organism-based; details: in vivo, read-out: Vdss
[18] = Half life in iv dosed rat; type: ADME, organism-based; details: in vivo
Cytochrome P450 2C9 [19] = target: T2, Cytochrome P450 2C9; experiment: Inhibition of CYP2C9; type: ADME
Aurora kinase B [20] = target: T6, Aurora kinase B; experiment: Inhibition of human Aurora B assessed as residence time by rapid dilution method
[21] = Plasma clearance in iv dosed rat; type: ADME, organism-based
[22] = Permeability by PAMPA; type: ADME; details: read-out: permeability
[23] = target: Insulin-like growth factor 1 receptor (Homo sapiens, UniProt P08069); experiment: Inhibition of IGF1R
Chain of Insulin-like growth factor 1 receptor (P08069 31-736 limits assumed): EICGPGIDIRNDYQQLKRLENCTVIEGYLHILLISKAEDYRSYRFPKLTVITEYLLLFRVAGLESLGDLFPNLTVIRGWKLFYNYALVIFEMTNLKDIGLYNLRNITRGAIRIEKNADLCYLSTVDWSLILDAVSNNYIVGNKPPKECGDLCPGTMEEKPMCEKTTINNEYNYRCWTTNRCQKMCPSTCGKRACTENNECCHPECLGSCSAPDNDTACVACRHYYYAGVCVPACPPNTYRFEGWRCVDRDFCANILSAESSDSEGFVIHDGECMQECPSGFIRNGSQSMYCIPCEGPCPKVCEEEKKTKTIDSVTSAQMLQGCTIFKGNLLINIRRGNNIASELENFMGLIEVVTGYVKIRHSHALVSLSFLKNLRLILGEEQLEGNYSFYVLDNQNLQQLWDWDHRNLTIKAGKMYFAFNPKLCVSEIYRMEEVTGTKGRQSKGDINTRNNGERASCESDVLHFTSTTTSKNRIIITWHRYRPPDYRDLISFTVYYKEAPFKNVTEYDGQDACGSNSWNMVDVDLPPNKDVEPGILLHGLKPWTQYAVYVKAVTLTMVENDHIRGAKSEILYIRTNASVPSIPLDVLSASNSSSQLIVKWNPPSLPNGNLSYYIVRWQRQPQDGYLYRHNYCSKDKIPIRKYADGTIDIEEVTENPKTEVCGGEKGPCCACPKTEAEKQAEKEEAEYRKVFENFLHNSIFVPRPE
Chain of Insulin-like growth factor 1 receptor (P08069 741-1367 limits assumed): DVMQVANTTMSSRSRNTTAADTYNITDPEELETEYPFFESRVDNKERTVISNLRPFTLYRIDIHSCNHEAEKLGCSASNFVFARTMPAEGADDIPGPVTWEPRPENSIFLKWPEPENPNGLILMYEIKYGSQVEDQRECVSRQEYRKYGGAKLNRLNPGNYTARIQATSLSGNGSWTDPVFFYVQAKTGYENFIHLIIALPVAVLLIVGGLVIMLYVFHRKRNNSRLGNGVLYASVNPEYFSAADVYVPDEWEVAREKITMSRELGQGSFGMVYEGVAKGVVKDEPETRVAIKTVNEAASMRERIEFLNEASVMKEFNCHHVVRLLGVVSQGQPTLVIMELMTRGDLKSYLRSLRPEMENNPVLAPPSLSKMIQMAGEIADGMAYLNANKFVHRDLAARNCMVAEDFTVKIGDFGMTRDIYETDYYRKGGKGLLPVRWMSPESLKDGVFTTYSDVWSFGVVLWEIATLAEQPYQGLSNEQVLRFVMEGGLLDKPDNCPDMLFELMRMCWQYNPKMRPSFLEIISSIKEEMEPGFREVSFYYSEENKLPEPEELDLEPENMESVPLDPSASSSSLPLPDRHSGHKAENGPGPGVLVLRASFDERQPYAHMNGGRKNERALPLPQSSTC
Method in brief: (§5)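 Part of a 328 human protein and lipid kinase selectivity panel run as in vitro activity or binding assays.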

Cytochrome P450 2D6 [24] = target: T4, Cytochrome P450 2D6; experiment: Inhibition of CYP2D6; type: ADME
Method in brief: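 Human liver microsomes incubated with a selective probe substrate for each CYP isozyme, with and without test compound. Metabolite formation quantified by LC/MS/MS. Activity with compound normalized to activity without compound and expressed as percent of control. IC50 derived from the concentration response.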

[25] = target: Hepatocyte growth factor receptor (Homo sapiens, UniProt P08581); experiment: Inhibition of MET
Chain of Hepatocyte growth factor receptor (P08581 whole entry): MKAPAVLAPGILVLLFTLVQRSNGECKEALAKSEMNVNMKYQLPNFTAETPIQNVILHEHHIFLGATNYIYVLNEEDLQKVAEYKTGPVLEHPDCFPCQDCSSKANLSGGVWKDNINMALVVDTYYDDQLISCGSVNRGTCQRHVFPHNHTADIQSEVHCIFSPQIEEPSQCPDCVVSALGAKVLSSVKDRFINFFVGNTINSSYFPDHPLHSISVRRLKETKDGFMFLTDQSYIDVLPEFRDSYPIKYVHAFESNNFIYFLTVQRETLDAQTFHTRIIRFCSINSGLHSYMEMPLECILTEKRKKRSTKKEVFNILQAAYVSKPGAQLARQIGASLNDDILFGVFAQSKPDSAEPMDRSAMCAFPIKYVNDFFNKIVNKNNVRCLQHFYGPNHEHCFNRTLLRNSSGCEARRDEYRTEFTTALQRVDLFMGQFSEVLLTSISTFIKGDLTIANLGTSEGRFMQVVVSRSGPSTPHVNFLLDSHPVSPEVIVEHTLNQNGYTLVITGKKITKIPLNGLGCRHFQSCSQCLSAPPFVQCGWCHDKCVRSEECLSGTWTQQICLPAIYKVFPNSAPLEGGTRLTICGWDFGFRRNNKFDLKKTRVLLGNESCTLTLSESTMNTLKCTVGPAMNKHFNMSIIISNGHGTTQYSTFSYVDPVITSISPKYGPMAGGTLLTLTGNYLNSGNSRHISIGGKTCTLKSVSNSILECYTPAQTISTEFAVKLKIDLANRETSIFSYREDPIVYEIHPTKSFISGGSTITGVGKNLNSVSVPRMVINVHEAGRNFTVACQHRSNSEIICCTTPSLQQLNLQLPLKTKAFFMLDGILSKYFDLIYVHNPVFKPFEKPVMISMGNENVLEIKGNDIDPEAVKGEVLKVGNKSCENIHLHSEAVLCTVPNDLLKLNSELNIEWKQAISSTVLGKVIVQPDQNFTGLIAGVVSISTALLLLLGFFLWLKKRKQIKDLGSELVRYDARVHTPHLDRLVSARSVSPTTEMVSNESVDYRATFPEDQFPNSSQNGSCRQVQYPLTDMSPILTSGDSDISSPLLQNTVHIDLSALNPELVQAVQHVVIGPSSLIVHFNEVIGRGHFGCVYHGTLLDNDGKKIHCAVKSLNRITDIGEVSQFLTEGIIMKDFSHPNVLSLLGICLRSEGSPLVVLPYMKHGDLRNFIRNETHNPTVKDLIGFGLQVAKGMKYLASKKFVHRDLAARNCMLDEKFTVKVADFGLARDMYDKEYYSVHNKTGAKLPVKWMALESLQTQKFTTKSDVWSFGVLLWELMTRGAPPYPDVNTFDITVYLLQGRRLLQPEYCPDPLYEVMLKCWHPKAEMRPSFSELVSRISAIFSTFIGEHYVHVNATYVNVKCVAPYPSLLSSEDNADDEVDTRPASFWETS

A549 [26] = experiment: Selectivity ratio of EC50 for human A549 cells in presence of 70% human serum albumin to EC50 for human A549 cells in absence of 70% human serum albumin; type: functional
[27] = target: Tyrosine-protein kinase Lck (Homo sapiens) (UniProt P06239); experiment: Inhibition of LCK
[28] = Inhibition of ROCK; method in brief: as §5

SMILES: CCn1cc(-c2ccnc3[nH]c(-c4cccc(CN(C)C)c4)cc23)c(-c2ccc(NC(=O)N(C)C)cc2)n1 [GSK-1070916]
Ki (Aurora kinase C [1]): 1.5 nM
AUC (Mus musculus [2]): 345 ng·h/mL/mg/kg
inhibition (HL-60 [3]): Active
inhibition (HL-60 [4]): Active
inhibition (Mus musculus [5]): Dose-dependent effect
IC50 (Cytochrome P450 2C9 [6]): 38000 nM
solubility [7]: > 10000 µg/mL
IC50 (Aurora kinase C [8]): 6.5 nM
Ki (Aurora kinase C [8]): 1.5 nM
IC50 (Cytochrome P450 1A2): > 33000 nM
inhibition (HL-60 [9]): Active
Vd [10]: 0.8 L/kg
MRT [11]: 18 min
IC50 (Cytochrome P450 2D6 [12]): 12000 nM
clearance [13]: 49.4 mL/min/kg
IC50 (Cytochrome P450 2C19): 81000 nM
Activity [14]: 270 min
IC50 (Aurora kinase B [15]): 5 nM
inhibition (INH) (Cytochrome P450 3A4): Not Active

IC50 (Aurora kinase A): 128 nM
EC50 (A549 [16]): 12 nM
IC50 (Aurora kinase B [15]): 3 nM
Ratio IC50 (Homo sapiens): 42
SMILES: CCNC(=O)Nc1ccc(-c2nn(CC)cc2-c2ccnc3[nH]c(-c4cccc(CN(C)C)c4)cc23)cc1

IC50 (Aurora kinase A): 631 nM
Vd [17]: 1.7 L/kg
half-life [18]: 12 min
IC50 (Cytochrome P450 2C9 [19]): < 100 nM
TIME (Aurora kinase B [20]): 0.128 h
clearance [21]: 128 mL/min/kg
Papp [22]: 17 ×10⁻⁶ cm/s
IC50 [23]: 158 nM
IC50 (Cytochrome P450 2D6 [24]): < 100 nM
EC50 (A549 [16]): 79 nM
IC50 [25]: 316 nM
SMILES: CCn1cc(-c2ccnc3[nH]ccc23)c(-c2ccc(NC(=O)Nc3ccccc3)cc2)n1

IC50 (Aurora kinase A): 53 nM
inhibition [27]: Active
EC50 (A549 [16]): 14 nM
inhibition [25]: Active
inhibition [28]: Active
IC50 (Aurora kinase B [15]): 20 nM
Ratio IC50 (Homo sapiens): 3
SMILES: CCn1cc(-c2ccnc3[nH]c(-c4cccc(CN(C)C)c4)cc23)c(-c2ccc(NC(=O)Nc3ccccc3)cc2)n1
Ratio EC50 (A549 [26]): 10

IC50 (Aurora kinase A): 514 nM
EC50 (A549 [16]): 6 nM
IC50 (Aurora kinase B [15]): 3.6 nM
Ratio IC50 (Homo sapiens): 156
SMILES: CCn1cc(-c2ccnc3[nH]c(-c4ccc(CN(C)C)cc4)cc23)c(-c2ccc(NC(=O)N(C)C)cc2)n1

IC50 (Aurora kinase C [8]): 17 nM
SMILES: CCN(CCCOc1ccc2c(Nc3cc(CC(=O)Nc4cccc(F)c4)n[nH]3)ncnc2c1)CCOP(=O)(O)O [BARASERTIB]
